# Compound activity: PubChem BioAssay, Broad Institute
# A selection: hits, their analogues and other compounds. The true share with any hit is near 1.4%.
# HIV Env fusion: inhibitors of HIV-1 Env-driven cell-cell fusion, primary screen, HeLa-JRFL effector, CEM21 target cells, luciferase; inhibition, % at 12.3 µM; hit rate 1.1% among 360,000; AID 651610, 2012;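 active means mean replicate inhibition score of at least 50 and every replicate individually at or above 50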;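 further: 0% = plate neutral controls and 100% = maraviroc near 300 nM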
# PDI turbidity: inhibitors of human PDI, primary screen, biochemical, turbidity, single point, plate reader; Protein disulfide-isomerase (Homo sapiens), P07237; hit rate 0.052% among 350,000; inhibition, % at 10 µM; PDI insulin aggregation turbidity, A650, 90 min;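 active means mean inhibition across replicates of 30% or more, whatever share of single replicates reach that level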
# FN deposit inh: inhibitors of fibronectin matrix deposition, primary screen, AH1F cells, Alexa488-fibronectin fluorescence, plate reader. AH1F fibroblasts, overnight. AID 743247, 2014. inhibition, % at 12.6 µM. hit rate 0.086% among 350,000;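 active means mean inhibition across replicates of 30% or more, regardless of how many single replicates reach that level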;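 further: positive control wells lacked labelled fibronectin entirely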
#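 test system = AH1F fibroblasts assembling fluorescent fibronectin matrix | quantity = 10000 AH1F cells per well | buffer or medium = DMEM plus 2% serum, read in PBS | doses = single dose, pinned | incubation = 1 h cell attachment, overnight exposure to compound and label | detection = fluorescence at 485 nm excitation, 525 nm emission | read-out basis = inhibition from reduced deposited-fibronectin fluorescence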
# INS-1E GSIS act: GLuc luminescence reporter in INS-1E cells, primary screen for activators of glucose-dependent secretion of insulin. hit rate 0.61% among 370,000. AID 743287, 2014. activation, % at 16.6 µM. INS-1E GLuc reporter insulin secretion, 2-3 h;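 active means lowest replicate activation of at least 40%, so every replicate reaches that level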;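 further: 0% = median of neutral control wells and 100% = median of IBMX positive control wells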
# ERp5 block: inhibitors of ERp5-driven insulin aggregation, primary screen, biochemical, turbidity, absorbance 650 nm, single point; Protein disulfide-isomerase A6 (Homo sapiens), Q15084; 90 min; inhibition, % at 9.99 µM; hit rate 0.05% among 350,000; AID 651711, 2012;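 active means mean replicate inhibition above about 25%, with every replicate also reaching it, limit read from the data, passing the limit was not always enough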
# Target sequence (Q15084 whole entry, looked up): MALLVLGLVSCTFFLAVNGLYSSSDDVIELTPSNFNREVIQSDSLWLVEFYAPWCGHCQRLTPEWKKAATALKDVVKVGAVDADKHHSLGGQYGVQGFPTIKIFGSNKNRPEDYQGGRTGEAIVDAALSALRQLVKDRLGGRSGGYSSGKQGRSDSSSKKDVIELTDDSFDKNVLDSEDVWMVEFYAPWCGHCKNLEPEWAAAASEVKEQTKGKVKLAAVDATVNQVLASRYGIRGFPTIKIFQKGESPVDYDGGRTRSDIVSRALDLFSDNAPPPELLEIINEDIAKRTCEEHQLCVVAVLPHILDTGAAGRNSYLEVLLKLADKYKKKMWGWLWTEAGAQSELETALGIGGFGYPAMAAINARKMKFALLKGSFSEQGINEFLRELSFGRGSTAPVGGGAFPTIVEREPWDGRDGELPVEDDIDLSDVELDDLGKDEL
# Active calls of the source: *; . = not tested or not shown; [ ] = dose if it differs, or a comment.
SMILES,HIV Env fusion,PDI turbidity,FN deposit inh,INS-1E GSIS act,ERp5 block
CCCNC(=O)[C@H]1[C@H](CO)[C@H]2Cn3c(ccc(/C=C/c4ccccc4)c3=O)[C@@H]1N2CCC,.,.,.,-4.8,6.6
CCOC(CCn1c(SCC(=O)NC2CCCC2)nc2ccccc2c1=O)OCC,-7.2,-2.7,3.2,4.5,-1.5
S=c1[nH]cc(-c2ccccc2)n1-c1cccc(Cl)c1,70.2*,19.0,-10.6,.,-2.8
O=C(Nc1nnc(-c2ccccc2SCc2ccccc2F)s1)Nc1ccccc1F,.,8.9,.,60.8*,.
CN(Cc1ccccc1)c1nc2c(c(=O)[nH]c(=O)n2C)n1C,.,5.0,.,.,.
COc1cccc(CNC(=O)[C@H]2[C@H](CO)[C@H]3Cn4c(cccc4=O)[C@@H]2N3C(=O)C2CC2)c1,.,.,.,6.3,-6.1
Cn1c(COc2ccccc2)nnc1SCC(=O)Nc1ccc2c(c1)OCO2,.,0.8,.,22.6,-6.7
O=C(C[C@H]1C[C@@H]2c3cc(NC(=O)CC4CC4)ccc3O[C@@H]2[C@@H](CO)O1)NCc1ccc(-c2ccccc2)cc1,25.6[16.7 µM],.,2.9,-14.8,62.6*
CN(CC(O)CON=C1c2ccccc2-c2ccccc21)S(=O)(=O)c1ccc(Br)cc1 (stereo not given),15.5,-1.2,4.9,-16.0,.
C[C@H](O)C#Cc1ccc2c(c1)O[C@@H](CN(C)C(=O)c1ccccc1)[C@@H](C)CN([C@H](C)CO)S2(=O)=O,11.5[16.7 µM],.,0.4,2.9,4.1
COc1ccc(-c2ccc(SCC(=O)Nc3cc(C)on3)nn2)cc1OC,-18.9,-1.1,7.5,57.1*,.
COc1ccc(S(=O)(=O)N(C)C[C@H]2Oc3ccc(NC(=O)c4ccncc4)cc3C(=O)N([C@H](C)CO)C[C@H]2C)cc1,.,.,.,3.9,-1.9
CCOC(=O)N1CCN(c2ncnc3c2[nH]c2ccc(F)cc23)CC1,63.9*,1.5,-1.9,.,.
CCOc1ccc(-c2noc(CCC(=O)NC)n2)cc1OCC,-11.6,6.6,0.9,56.0*,.
C=C1C(=O)O[C@@H]2C[C@@H](C)[C@@H]3C=CC(=O)[C@@]3(C)[C@@H](OC(C)=O)[C@H]12,129.5*,.,38.8*,37.1,-1.2
CCCCNC(=O)O[C@H]1C[C@@H]2CCN3C(=O)CCC[C@H]([C@H]1Cc1ccccc1)[C@H]23,56.1*,1.2,-3.6,-0.8,2.9
S=C(NCc1ccccc1)Nc1ccc2cn[nH]c2c1,-93.2,-2.4,14.5,40.1*,-1.3
COc1ccc(NC(=O)COc2ccc(N(C)S(=O)(=O)c3ccc(Cl)cc3)cc2)cc1OC,56.6*,3.0,1.4,-40.5,2.1
Cc1cc(C)nc(NS(=O)(=O)c2ccc(N/C=C/C(=O)c3ccc(Cl)c(Cl)c3)cc2)n1,.,-9.1,-0.9,63.0*,.
COc1ccc(C(=O)NC2CCCc3ccccc32)cc1 (stereo not given),3.7,7.2,-1.9,3.6,-4.3
CCC(=O)Nc1ccc2c(c1)C(=O)N(C)[C@H]1CC[C@H](CC(=O)Nc3ccc(C(C)C)cc3)O[C@@H]1CO2,-4.5[16.7 µM],.,9.5,-2.1,-12.8
O=C(C[C@H]1CC[C@@H]2[C@H](COC[C@@H](O)CN2Cc2ccc(F)cc2)O1)NCc1ccncn1,2.6[16.7 µM],.,-7.6,1.1,-7.3
CCC(=O)Nc1ccc2c(c1)C(=O)N(C)C[C@H](OC)[C@@H](C)CN(C(=O)c1ccncc1)[C@@H](C)CO2,15.9[16.7 µM],.,-2.5,26.7,3.3
CCN(CC)c1ccc(C(=O)NNC(=O)CCl)cc1,18.4,5.6,8.1,-8.2,1.9
CC(C)NC(=O)OC[C@H]1O[C@H](C#Cc2ccc(C(C)(C)C)cc2)C=C[C@H]1O,-16.5,.,-5.1,63.7*,-2.4
SMILES,HIV Env fusion,PDI turbidity,FN deposit inh,INS-1E GSIS act,ERp5 block
Cn1nccc1C(=O)N/N=C/c1c(O)ccc2ccccc12,65.8*,1.4,12.9,-8.0,-8.1
COc1cc2c(cc1NC(=O)c1cccc([N+](=O)[O-])c1)oc1ccccc12,.,-4.2,.,.,.
COc1ccc(-c2csc(NC(=O)c3ccccc3NS(=O)(=O)c3ccc(C)cc3)n2)cc1,.,1.1,-6.1,-45.3,-4.7
Cc1nc(SCc2nc3cc(Cl)c(F)cc3[nH]2)c2oc3ccccc3c2n1,65.6*,10.3,.,11.1,1.4
C[C@H](CO)N1C[C@H](C)[C@@H](CN(C)S(=O)(=O)c2cn(C)cn2)OCCCC[C@H](C)Oc2ccc(NC(=O)c3ccncc3)cc2C1=O,6.7[16.7 µM],.,.,4.9,1.9
N#Cc1sc2nc3c(c(-c4cccnc4)c2c1N)CCC3,.,-4.3,.,46.1*,-3.7
COc1ccc2c3c(n(C)c2c1)[C@@H](CO)N(C(C)=O)CC31CN(Cc2nccs2)C1,.,.,.,9.0,-2.8
O=C(C1CC1)N1CCC(c2nc(-c3ccc(S(=O)(=O)NCC4CCCO4)cc3)no2)CC1 (stereo not given),.,2.4,.,-9.5,-0.6
COc1ccc(C(=O)C2CCCN(Cc3cccn3-c3nccs3)C2)cc1F (stereo not given),12.4,3.1,-6.7,13.9,-7.3
C[C@@H]1CN([C@H](C)CO)C(=O)c2cccc(NS(=O)(=O)c3ccc(F)cc3)c2O[C@@H]1CN(C)Cc1ccc(C(F)(F)F)cc1,77.3*[16.7 µM],.,.,-0.6,0.3
O=C(NCc1ccccn1)c1ccccc1OCc1ccc(Cl)cc1Cl,.,-5.2,0.7,49.0*,-16.8
O=C(C[C@@H]1C[C@H]2c3cc(NC(=O)C4CCC4)ccc3O[C@H]2[C@H](CO)O1)NCC(F)(F)F,92.9*[16.7 µM],.,-6.3,4.5,8.9
O=C(CSc1nnnn1-c1ccccc1)Nc1ncc(Cc2cccc(Cl)c2Cl)s1,-2.3,4.4,10.0,.,-1.5
O=C(C[C@H]1CC[C@@H]2[C@H](COC[C@H](O)CN2C(=O)Cc2ccccc2)O1)NC1Cc2ccccc2C1,-12.7[16.7 µM],.,1.6,-6.0,.
C[C@H](CO)N1C[C@H](C)[C@H](CN(C)S(=O)(=O)c2ccccc2)Oc2ccc(NC(=O)Cn3cnnn3)cc2CC1=O,65.2*[16.7 µM],.,.,3.1,12.0
CCc1cc2c(COC(=O)c3cc(S(=O)(=O)N4CCOCC4)ccc3F)cc(=O)oc2cc1O,.,8.7,-6.0,.,-1.7
